KLK5 inh – kallikrein 5 (human) inhibition | AID 873 | Q9Y337 | inhibition, % at 5 µM | 0.59% of 210,000 active | recombinant hK5, fluorogenic AMC substrate cleavage;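 active = inhibition of 40% or more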;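 also: 0% = enzyme controls without compound and 100% = no-enzyme blanks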
Thrombin inh – inhibitors of human thrombin; alpha-thrombin, Boc-VPR-AMC fluorogenic substrate cleavage; AID 1046; inhibition, % at 5 µM; 0.26% of 220,000 active; P00734;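 active = inhibition at or above 40%; inactive = inhibition below 40%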;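 also: 0% = enzyme with no compound and 100% = wells without enzyme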
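signal = AMC fluorescence, 355/460 nm | material = human alpha-thrombin enzyme | control set = enzyme without compound as high, wells lacking enzyme as low | times = reaction at room temperature | read-out basis = percent inhibition scaled between no-compound controls and no-enzyme blanks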
FXIIa inh 1536 – factor XIIa (human) inhibition; P00748; purified FXIIa, Boc-QGR-AMC fluorogenic substrate, 2 h; inhibition, % at 5 µM; 0.3% of 220,000 active; in the data active = inhibition above about 40%;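 also: 0% = enzyme with no compound and 100% = blank without enzyme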
Target sequence (P00748 20-372 limits assumed): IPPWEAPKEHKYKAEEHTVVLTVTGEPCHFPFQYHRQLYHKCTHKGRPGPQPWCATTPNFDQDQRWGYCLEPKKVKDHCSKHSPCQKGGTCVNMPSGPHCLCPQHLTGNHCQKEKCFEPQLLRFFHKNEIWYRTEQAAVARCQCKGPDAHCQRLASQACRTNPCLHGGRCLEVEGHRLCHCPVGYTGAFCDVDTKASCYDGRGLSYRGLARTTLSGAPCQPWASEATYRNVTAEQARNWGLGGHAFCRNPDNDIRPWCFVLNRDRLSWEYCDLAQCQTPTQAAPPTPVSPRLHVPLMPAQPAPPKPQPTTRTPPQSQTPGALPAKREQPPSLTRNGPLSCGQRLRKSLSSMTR
Target sequence (P00748 373-615 limits assumed): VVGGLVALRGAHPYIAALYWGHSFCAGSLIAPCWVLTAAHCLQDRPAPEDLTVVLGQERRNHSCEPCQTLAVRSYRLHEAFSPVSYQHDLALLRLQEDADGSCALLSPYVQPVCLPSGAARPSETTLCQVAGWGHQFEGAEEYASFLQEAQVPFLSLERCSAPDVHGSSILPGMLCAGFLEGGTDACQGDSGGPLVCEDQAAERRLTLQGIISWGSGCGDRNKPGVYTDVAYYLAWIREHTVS
FXIa inh 1536 – blocks human coagulation factor XIa protease activity; P03951; purified FXIa, Boc-Glu-Ala-Arg-AMC fluorogenic substrate; inhibition, % at 5 µM; 0.14% of 220,000 active;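 active = inhibition of at least 40%; inactive = inhibition below 40%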;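 also: fluorescence of freed AMC excited at 355 nm; 0% = enzyme without compound and 100% = no enzyme blank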
Calpain2 inh – inhibitors of pig calpain II; purified calpain II, fluorogenic peptide substrate, 30 min; inhibition, % at 16 µM; 0.37% of 220,000 active;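 active = inhibition above about 50%, limit read from the data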
* marks the source's active call; other numbers are inactive results. An excerpt weighted towards active compounds, which were near 1.4% of everything screened.

Results for CN(C(=O)CSC1=NC2C(N=N1)c1cc(Br)ccc1N2C)C1CCCCC1 (configuration not stated) ?
KLK5 inh: 14; Thrombin inh: -2; FXIIa inh 1536: 14; FXIa inh 1536: 2; Calpain2 inh: -33

Results for COc1ccc2c(c1)C(=O)CC(O)(C(F)F)O2 (configuration not stated) ?
KLK5 inh: -1; Thrombin inh: -5; FXIIa inh 1536: 2; FXIa inh 1536: 0; Calpain2 inh: 51*

Results for Cc1ccc(NC2=NC3(CCCCC3)N=C(N)N2)c(C)c1 ?
KLK5 inh: 37; Thrombin inh: 2; FXIIa inh 1536: 13; FXIa inh 1536: 45*; Calpain2 inh: 14

Results for CCCn1c(=O)[nH]c(=O)c2c(C(=O)OCC)cc(-c3cccs3)nc21 ?
KLK5 inh: -22; Thrombin inh: -31; FXIIa inh 1536: -20; FXIa inh 1536: -19; Calpain2 inh: inactive

Results for CC(=O)Nc1ccc(Nc2ccc(S(=O)(=O)C(F)(F)F)cc2[N+](=O)[O-])cc1 ?
KLK5 inh: -2; Thrombin inh: -16; FXIIa inh 1536: 1; FXIa inh 1536: -8; Calpain2 inh: 55*

Results for CN(C)S(=O)(=O)N1CCN(c2ccc([N+](=O)[O-])c(NC3CC3)c2)CC1 ?
KLK5 inh: -1; Thrombin inh: -8; FXIIa inh 1536: 4; FXIa inh 1536: -4; Calpain2 inh: 9

How did CC(C)(C#CCN1CCCCC1)OCCOC(c1ccccc1)c1ccccc1 do in these assays?
KLK5 inh: -6; Thrombin inh: -3; FXIIa inh 1536: 3; FXIa inh 1536: 6; Calpain2 inh: 17

Results for COc1ccccc1NC(=O)CCS(=O)(=O)c1ccccc1 ?
KLK5 inh: 29; Thrombin inh: 52*; FXIIa inh 1536: 24; FXIa inh 1536: 31; Calpain2 inh: 3

What do the screens show for `O=C1c2ccccc2-c2ccc(C(=O)N3CCCCC3)cc21`?
KLK5 inh: -2; Thrombin inh: -4; FXIIa inh 1536: 8; FXIa inh 1536: -4; Calpain2 inh: 27

Results for Cc1ccc(-c2nc(NCc3ccco3)c3ccccc3n2)cc1 ?
KLK5 inh: -16; Thrombin inh: -8; FXIIa inh 1536: 10; FXIa inh 1536: 9; Calpain2 inh: 61*

Results for CCn1c(C)nc2cc(C(=O)NNC(=S)Nc3ccc(C)cc3)ccc21 ?
KLK5 inh: 17; Thrombin inh: 43*; FXIIa inh 1536: 51*; FXIa inh 1536: 31; Calpain2 inh: 2

Results for Nc1cc(S(=O)(=O)N2CCCCC2)ccc1Oc1ccc(Cl)cc1 ?
KLK5 inh: -17; Thrombin inh: 5; FXIIa inh 1536: -5; FXIa inh 1536: -4; Calpain2 inh: 64*

Results for Cc1[nH]c(=S)c(C#N)c(-c2ccco2)c1C(=O)N(C)C ?
KLK5 inh: 9; Thrombin inh: 2; FXIIa inh 1536: 10; FXIa inh 1536: -5; Calpain2 inh: -16

Results for O=c1[nH]c(=O)n(Cc2ccccc2)c2c1C(C(F)(F)F)(C(F)(F)F)N=C(c1ccco1)N2 ?
KLK5 inh: 147*; Thrombin inh: 40*; FXIIa inh 1536: 22; FXIa inh 1536: 15; Calpain2 inh: 3

What do the screens show for `Cc1cc(C)cc(NC(=O)c2nccnc2C(=O)O)c1`?
KLK5 inh: -5; Thrombin inh: -6; FXIIa inh 1536: 0; FXIa inh 1536: -7; Calpain2 inh: -8

What do the screens show for `CCOC(=O)C(=CNc1cccc(C)c1C)C(=O)OCC`?
KLK5 inh: 7; Thrombin inh: 45*; FXIIa inh 1536: 19; FXIa inh 1536: -9; Calpain2 inh: 52*

Results for Cc1c(NC(=O)C(C)OC(=O)[C@@H](NC(=O)c2ccccc2)C(C)C)c(=O)n(-c2ccccc2)n1C (some centres not stated) ?
KLK5 inh: -19; Thrombin inh: 4; FXIIa inh 1536: 7; FXIa inh 1536: -1; Calpain2 inh: -1

What do the screens show for `CCOc1cc(/C=N/NC(=O)c2ccncc2)cc(Cl)c1OS(C)(=O)=O`?
KLK5 inh: 4; Thrombin inh: -4; FXIIa inh 1536: 13; FXIa inh 1536: 7; Calpain2 inh: 16

Results for Cc1cc(C(=O)Cn2nc(C(=O)O)c3ccccc3c2=O)c(C)n1-c1cccc(C(F)(F)F)c1 ?
KLK5 inh: 24; Thrombin inh: 17; FXIIa inh 1536: 24; FXIa inh 1536: 72*; Calpain2 inh: 14

Results for O=C(O)CCC(=O)N1N=C(c2ccccc2)CC1c1cccs1 (configuration not stated) ?
KLK5 inh: 3; Thrombin inh: 2; FXIIa inh 1536: 10; FXIa inh 1536: 4; Calpain2 inh: 11

What do the screens show for `COc1cc(NC(=O)c2cccs2)c(OC)cc1NC(=O)CCC(=O)Nc1ccc2ncccc2c1`?
KLK5 inh: 54*; Thrombin inh: 19; FXIIa inh 1536: 15; FXIa inh 1536: 27; Calpain2 inh: -60

Results for Cc1ccc(NC(=O)c2ccc(OC(=O)COc3cccc(Cl)c3)cc2)cc1 ?
KLK5 inh: -15; Thrombin inh: 77*; FXIIa inh 1536: 8; FXIa inh 1536: 7; Calpain2 inh: 12

How did O=C(Nc1ccc(Cc2ccncc2)cc1)c1ccco1 do in these assays?
KLK5 inh: 70*; Thrombin inh: 40*; FXIIa inh 1536: 18; FXIa inh 1536: 31; Calpain2 inh: 10

How did CC(=O)N1CCN(S(=O)(=O)c2ccc(Cl)cc2F)CC1 do in these assays?
KLK5 inh: -4; Thrombin inh: -5; FXIIa inh 1536: 8; FXIa inh 1536: 9; Calpain2 inh: -27

Results for O=C(CCN1C(=O)C2C3C=CC(C3)C2C1=O)NC1CCCc2ccccc21 (configuration not stated) ?
KLK5 inh: 53*; Thrombin inh: 14; FXIIa inh 1536: 23; FXIa inh 1536: 13; Calpain2 inh: 1

How did O=C(NCc1cccs1)c1cccc(Nc2nc3ccc(Br)cc3[nH]2)c1 do in these assays?
KLK5 inh: 30; Thrombin inh: 11; FXIIa inh 1536: 12; FXIa inh 1536: 13; Calpain2 inh: 55*

Results for CCOC(=O)C1=NN(c2ccc(Cl)cc2)C(c2ccccc2)CC1=O (configuration not stated) ?
KLK5 inh: -10; Thrombin inh: -1; FXIIa inh 1536: 9; FXIa inh 1536: -2; Calpain2 inh: -5

What do the screens show for `Cc1ccc(S(=O)(=O)N(C)CC(=O)Nc2ccccc2)cc1`?
KLK5 inh: 53*; Thrombin inh: 14; FXIIa inh 1536: 23; FXIa inh 1536: 15; Calpain2 inh: 12

How did COC(=O)c1ccccc1NC(=O)CN(C)S(=O)(=O)c1ccc(OC)c(C)c1 do in these assays?
KLK5 inh: 119*; Thrombin inh: 2; FXIIa inh 1536: 4; FXIa inh 1536: -4; Calpain2 inh: -11

What do the screens show for `O=C(NNc1cc(Cl)ccc1Cl)c1cccs1`?
KLK5 inh: 55*; Thrombin inh: 35; FXIIa inh 1536: 18; FXIa inh 1536: 24; Calpain2 inh: 14

How did CCCc1nc2ccc(NC(=O)NCCC(=O)OCC)cc2c(=O)n1Cc1cccc(Cl)c1 do in these assays?
KLK5 inh: -19; Thrombin inh: 4; FXIIa inh 1536: 6; FXIa inh 1536: 9; Calpain2 inh: 29

Results for CCn1c(COc2ccc(Cl)cc2)nnc1SCc1ccc(C#N)cc1 ?
KLK5 inh: 1; Thrombin inh: -6; FXIIa inh 1536: 2; FXIa inh 1536: -3; Calpain2 inh: -3

Results for CCC(=O)N1CCN=C1SCc1ccccc1 ?
KLK5 inh: 41*; Thrombin inh: 14; FXIIa inh 1536: 29; FXIa inh 1536: 11; Calpain2 inh: -7

High-throughput results deposited in PubChem BioAssay by several laboratories.
